Source: ChEMBL document CHEMBL1137561 (J Med Chem, 2007)

Tests used:
[1] = system: Human immunodeficiency virus 1; assay: Antiviral activity against HIV1 with reverse transcriptase IRLL98 mutation in MT4 cells assessed as inhibition of viral induced cytopathic effect by MTT method; format: functional, organism-based; conditions: Human immunodeficiency virus 1, MT4
[2] = target: Human immunodeficiency virus type 1 reverse transcriptase (Human immunodeficiency virus 1, UniProt Q72547, Y188L); assay: Inhibition of HIV1 reverse transcriptase Y188L mutant
[3] = Resistance index, Ratio of EC50 for drug-resistant HIV1 with RT Y188L mutation in MT4 cells to EC50 for HIV1 NL43 in MT4 cells
[4] = system: Human immunodeficiency virus 1; assay: Antiviral activity against HIV1 with reverse transcriptase K103N mutation in MT4 cells assessed as inhibition of viral induced cytopathic effect by MTT method; format: functional, organism-based; conditions: Human immunodeficiency virus 1, MT4
Summary of the method: (§1)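 MT-4 cells infected with the HIV-1 NNRTI-resistant mutant strain. Viable cells scored at day 5 post-infection by the MTT tetrazolium colorimetric method. […] Values are means ± SD from at least two experiments.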

[5] = Resistance index, Ratio of EC50 for drug-resistant HIV1 with RT Y181C mutation in MT4 cells to EC50 for HIV1 NL43 in MT4 cells
[6] = target: Human immunodeficiency virus type 1 reverse transcriptase (Human immunodeficiency virus 1, UniProt Q72547); assay: Inhibition of wild type HIV1 3B reverse transcriptase
[7] = system: Human immunodeficiency virus 1; assay: Antiviral activity against HIV1 with reverse transcriptase Y181C mutation in MT4 cells assessed as inhibition of viral induced cytopathic effect by MTT method; format: functional, organism-based; conditions: Human immunodeficiency virus 1, MT4; summary of the method: as §1
[8] = target: Human immunodeficiency virus type 1 reverse transcriptase (Human immunodeficiency virus 1, UniProt Q72547, K103N); assay: Inhibition of HIV1 reverse transcriptase K103N mutant
[9] = system: Human immunodeficiency virus 1; assay: Antiviral activity against HIV1 with reverse transcriptase Y188L mutation in MT4 cells assessed as inhibition of viral induced cytopathic effect by MTT method; format: functional, organism-based; conditions: Human immunodeficiency virus 1, MT4
Summary of the method: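 MT-4 cells infected with the HIV-1 NNRTI-resistant mutant strain. Viable cells scored at day 5 post-infection by the MTT tetrazolium colorimetric method. Values are means ± SD from at least two experiments.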

[10] = target: Human immunodeficiency virus type 1 reverse transcriptase (Human immunodeficiency virus 1, UniProt Q72547, V179D); assay: Inhibition of HIV1 reverse transcriptase V179D mutant
[11] = Resistance index, Ratio of EC50 for drug-resistant HIV1 with RT IRLL98 mutation in MT4 cells to EC50 for HIV1 NL43 in MT4 cells
[12] = system: Human immunodeficiency virus 1; assay: Antiviral activity against HIV1 NL43 in MT4 cells assessed as inhibition of viral induced cytopathic effect after 5 days by MTT method; conditions: Human immunodeficiency virus 1, NL43, MT4, 120 h
[13] = target: Human immunodeficiency virus type 1 reverse transcriptase (Human immunodeficiency virus 1, UniProt Q72547, L100I); assay: Inhibition of HIV1 reverse transcriptase L100I mutant
[14] = Cytotoxicity against MT4 cells after 4 days by MTT method; format: cell-based; conditions: human
Summary of the method: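 Mock-infected (noninfected) MT-4 cells, run in parallel with the antiviral test. Viable cells read by the MTT tetrazolium colorimetric method. […] Means ± SD from at least two experiments. The top concentration was limited where compounds precipitated in the culture medium.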

[15] = Selectivity index, ratio of CC50 for MT4 cells to EC50 for HIV1 NL43 infected MT4 cells; format: functional
[16] = Inhibition of HIV1 reverse transcriptase Y1811 mutant; parameters: species or system Human immunodeficiency virus 1
Summary of the method: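 Recombinant HIV-1 RT Y181I mutant, purified to >95%, 10 min preincubation with inhibitor. Radioactive nucleotide incorporation into poly(rA)/oligo(dT) 10:1 was followed at varied nucleotide substrate levels, sampling every 2 min for initial velocities. Inhibitor spanned 0.2–5 Ki. Ki came from Lineweaver-Burk and Dixon plots. Means ± SD of at least three experiments.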

[17] = target: Human immunodeficiency virus type 1 reverse transcriptase (Human immunodeficiency virus 1, UniProt Q72547, V106A); assay: Inhibition of HIV1 reverse transcriptase V106A mutant
[18] = Resistance index, Ratio of EC50 for drug-resistant HIV1 with RT K103N mutation in MT4 cells to EC50 for HIV1 NL43 in MT4 cells

SMILES	EC50 [1]	Ki [2]	Ratio EC50 [3]	EC50 [4]	Ratio EC50 [5]	Ki [6]	EC50 [7]	Ki [8]	EC50 [9]	Ki [10]	Ratio EC50 [11]	EC50 [12]	Ki [13]	CC50 at 96 h [14]	Ratio CC50/EC50 [15]	Ki [16]	Ki [17]	Ratio EC50 [18]
Cc1c(C(C)c2c(F)cccc2F)nc(N2CCOCC2)[nH]c1=O (centres undefined)	50 nM	5.5 µM	280	390 nM	45	3 nM	90 nM	3.3 µM	0.56 µM	> 20 µM	25	2 nM	10 µM	> 74 µM	>37000	> 20 µM	500 nM	195
CC(c1cc(=O)[nH]c(N(C)C)n1)c1c(F)cccc1F (centres undefined)	670 nM			120 nM	260		260 nM		> 10 µM		670	1 nM		89 µM	89000		500 nM	120
Cc1c(Cc2c(F)cccc2F)nc(N2CCN(C)CC2)[nH]c1=O						2000 nM				> 40 µM		598 nM		> 75 µM	>125		900 nM	
Cc1c(Cc2c(F)cccc2F)nc(N2CCCCC2)[nH]c1=O	820 nM		3333	> 10000 nM	47		140 nM		10 µM		273	3 nM		> 78 µM	>26000			
CCC(c1cc(=O)[nH]c(N(C)C)n1)c1c(F)cccc1F (centres undefined)	1600 nM	5 µM		180 nM	215	100 nM	430 nM	10 µM	> 10 µM	0.03 µM	800	2 nM	3.3 µM	73 µM	36500	> 20 µM	140 nM	90
Cc1c(C(C)c2c(F)cccc2F)nc(N2CCCCC2)[nH]c1=O (centres undefined)	60 nM	3.5 µM	56	520 nM	10	70 nM	70 nM	0.6 µM	0.39 µM	0.01 µM	9	7 nM	2 µM	> 75 µM	>10714	> 20 µM	20 nM	74
CN1CCN(c2nc(Cc3c(F)cccc3F)cc(=O)[nH]2)CC1		> 20 µM				11200 nM		> 20 µM		> 40 µM		6090 nM	> 20 µM	> 78 µM	>13	> 20 µM	> 40000 nM	
COc1ccccc1N1CCN(c2nc(Cc3c(F)cccc3F)c(C)c(=O)[nH]2)CC1		25.7 µM				250 nM		> 20 µM		5 µM		218 nM	10 µM	37 µM	170	> 20 µM	500 nM	
Cc1c(Cc2c(F)cccc2F)nc(N2CCOCC2)[nH]c1=O	> 10000 nM	> 20 µM		> 10000 nM		50 nM	> 10000 nM	> 20 µM	> 10 µM	8.3 µM		26 nM	0.9 µM	> 78 µM	>3000	> 20 µM	400 nM	
